# Source: PubChem (several laboratories)
# Shown are actives, neighbours in structure and some others; about 4.1% of the full set was active somewhere.
# KCNK3 block: human KCNK3 channel inhibitors, primary screen, CHO cells, FluxOR thallium flux, B-score. B-score at 10 µM. Potassium channel subfamily K member 3 (Homo sapiens), O14649. FluxOR fluorescence; stronger effect = lower value. hit rate 0.84% among 340,000;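 active = B-score under library mean minus 4 SD, starting fluorescence ratio at most library mean plus 5 SD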;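 also: more negative B-score means stronger inhibition of thallium flux through KCNK3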
# Target sequence (O14649 whole entry, looked up): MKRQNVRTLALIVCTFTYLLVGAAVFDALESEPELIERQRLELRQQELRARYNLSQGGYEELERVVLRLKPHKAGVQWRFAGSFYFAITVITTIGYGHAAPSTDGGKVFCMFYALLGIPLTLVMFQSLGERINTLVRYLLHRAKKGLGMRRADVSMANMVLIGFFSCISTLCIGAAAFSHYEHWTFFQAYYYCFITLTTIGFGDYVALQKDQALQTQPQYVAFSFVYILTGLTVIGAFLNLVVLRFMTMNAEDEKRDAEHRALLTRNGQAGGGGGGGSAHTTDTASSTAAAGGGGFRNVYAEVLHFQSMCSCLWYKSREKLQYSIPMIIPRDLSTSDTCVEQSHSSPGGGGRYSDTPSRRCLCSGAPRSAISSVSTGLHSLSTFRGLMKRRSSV
# KCNK9 inh: KCNK9 potassium channel inhibitors, primary screen, HEK293 cells, thallium flux; FluxOR thallium flux fluorescence; stronger effect = lower value; B-score at 10 µM; hit rate 1.2% among 310,000; AID 488922, 2010;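 active = ratio B-score over 3 SD below the library mean, with starting fluorescence within 5 SD of its mean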;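 also: negative B-score means less thallium flux so channel inhibition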
# hERG rescue: hERG rescue from dofetilide block, primary screen, cell-based, CHO-hERG, FluxOR thallium flux, dofetilide IC70; Voltage-gated inwardly rectifying potassium channel KCNH2 (Homo sapiens), Q12809; hit rate 0.51% among 310,000; dofetilide IC70 present; activation (rescue from dofetilide block), less the hit threshold, % at 10 µM; AID 1511, 2009;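 active = activation above the mean of controls blocked by dofetilide plus 5 SD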;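 also: thallium influx through hERG after potassium depolarization seen as dye fluorescence rise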
# KCNQ1 inh: inhibitors of human KCNQ1 channel, primary screen, cell-based, thallium flux, high-throughput; Potassium voltage-gated channel subfamily KQT member 1 (Homo sapiens), P51787; CHO-K1 KCNQ1, FluxOR thallium flux fluorescence; stronger effect = higher value; B-score at 10 µM; hit rate 1.3% among 310,000;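 active = compounds whose thallium flux B-score, printed positive for inhibition, exceeds three library SD while starting fluorescence stays within three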;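 also: channel opened by potassium depolarization with thallium stimulus after 20 min compound exposure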
# KCNQ1 pot: potentiators or activators of KCNQ1 channel, primary screen, cell-based, thallium flux, high-throughput. Potassium voltage-gated channel subfamily KQT member 1 (Homo sapiens), P51787. CHO-K1 KCNQ1, thallium flux FluxOR fluorescence; stronger effect = higher value. B-score at 10 µM. hit rate 0.35% among 310,000. AID 2648, 2010;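 active = fluorescence ratio B-score, a plate-corrected score, at least three library SD, with initial intensity B-score within 5 SD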
#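 Doses: Single concentration per compound, DMSO matched to controls | Test system: KCNQ1-transfected CHO-K1 cells | Timing: 90 min dye loading and 20 min compound exposure, both at room temperature | Measured by: Kinetic FluxOR thallium fluorescence, 10-s 1-Hz baseline, 110-s post-stimulus read | Medium: Assay buffer with matched DMSO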
# Cl transport mod: KCC2 cotransporter modulators, thallium flux, primary screen, cell-based, HEK293 KCC2, FluoZin-2 fluorescence, MLSMR. Solute carrier family 12 member 5 (Homo sapiens), Q9H2X9. KCC2 cells, thallium flux FluoZin-2 fluorescence. B-score of Tl+ flux slope (higher = more flux/activation; lower = inhibition) at 10 µM. hit rate 2.2% among 190,000. AID 1456, 2008;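 active = thallium flux slope and its plate-corrected score both differing from the plate sample mean at a set confidence after two filtering rounds, in either direction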;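 also: slope of fluorescence scaled to starting intensity during 10 to 20 s after thallium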
# KCNK9 block conf: KCNK9 potassium channel inhibitors, confirmation, HEK293 cells, thallium flux, duplicate. shares compounds with KCNK9 inh. FluxOR thallium flux fluorescence. inhibition, % at 10 µM. hit rate 43% among 4,900. AID 492992, 2010;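 active = thallium signal inhibited by more than 5 SD of the compound-free buffer control wells, on both duplicate plates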;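 also: 0% = assay buffer control wells without compound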
# Kir21 sel: mouse Kir2.1 channel inhibition, confirmation, selectivity assay for KCNK9 modulator project, cell-based, HEK293, thallium flux. shares compounds with KCNK9 inh. Kir2.1 cells, FluxOR thallium flux fluorescence. inhibition, % at 10 µM. hit rate 4% among 4,900. AID 492993, 2010;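 active = thallium signal drop more than 5 SD beyond the mean of the no-compound control wells, seen in both duplicate plates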;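 also: signal is fluorescence rise after thallium addition divided by baseline fluorescence; plate controls were assay buffer only for no effect and full block by chlorpromazine control for full effect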
# HEK293 Tl ctr: thallium flux in non-induced HEK293 cells, confirmation, counter-screen for KCNK9 inhibitor project, cell-based, second counter screen, non-induced KCNK9-HEK293 | shares compounds with KCNK9 inh | FluxOR thallium flux | inhibition, % at 10 µM | hit rate 40% among 4,900 | AID 492997, 2010;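 active = thallium signal drop beyond 5 SD of the untreated control mean, on both duplicate plates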;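 also: plate controls were buffer only IC0 wells for no effect and SID17386958 at its maximal inhibitory level for full effect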
# KCNK3 inh conf: retest of human KCNK3 channel inhibitors, confirmation, CHO cells, FluxOR thallium flux, triplicate; hit rate 99% among 2,400; shares compounds with KCNK3 block; FluxOR fluorescence; 0% buffer, 100% carvedilol maximal block; ratio percent of control, % at 10 µM;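 active = ratio percent of control, averaged over triplicates, above buffer control mean plus 5 SD, cut at about 64% in these data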;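 also: ratio is the fluorescence rise from min to max over baseline after thallium stimulus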
# KCNK3 uninduced: thallium flux inhibition in non-induced cells, primary screen, counter-screen for KCNK3 inhibitor project, cell-based, non-induced KCNK3 line, FluxOR thallium, triplicate; shares compounds with KCNK3 block; non-induced KCNK3 parental cells; stronger effect = lower value; hit rate 40% among 2,400; thallium flux ratio (lower = more inhibition) at 10 µM; AID 651747, 2012;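 active = thallium flux ratio, averaged over three wells, more than 5 SD below the buffer control mean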;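 also: host cells are CHO cells without KCNK3 induction; ratio is peak minus trough fluorescence over baseline then normalized to buffer controls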
# An asterisk follows results filed as active; i = inactive; / = not tested or not shown.
SMILES,KCNK3 block,KCNK9 inh,hERG rescue,KCNQ1 inh,KCNQ1 pot,Cl transport mod,KCNK9 block conf,Kir21 sel,HEK293 Tl ctr,KCNK3 inh conf,KCNK3 uninduced
CCC(NC(=O)C(C)NC)C(=O)N1CCCC1C(=O)NC1CCCc2ccccc21 (centres undefined),i,/,/,/,/,/,/,/,/,/,/
Cc1cc2cccc(C)c2nc1SCC(=O)NC1CCCCC1,-9.5*,-12.3*,-1.6,i,i,/,i,i,i,92.3*,i
COc1cc(CN2CCc3c([nH]c4ccccc34)C2)cc(OC)c1,i,-8.1*,-13.3,i,i,/,39.0%*,i,i,/,/
CC(=O)Nc1cccc(NC(=O)Cc2cccs2)c1,i,i,-3.8,i,i,/,/,/,/,/,/
N/C(=N\OC(=O)c1ccc2c(c1)OCO2)c1cccc(Br)c1,i,i,-0.5,i,i,-0.919,/,/,/,/,/
CC(C)(CNC(=O)c1ccc(S(=O)(=O)Nc2cccc(C(F)(F)F)c2)cc1)N1CCOCC1,i,/,/,/,/,/,/,/,/,/,/
O=C(/C=C/c1cccc(C(F)(F)F)c1)Nc1cccc(C(F)(F)F)c1,-10.8*,i,-4.5,9*,i,/,i,i,i,107.0*,0.15*
CC(C)(C)c1cc(-c2ccco2)c(C#N)c(SCC#N)n1,i,-9.65*,-3.5,i,i,-0.287,i,i,31.0%*,/,/
COc1ccc2c(c1)C1=NN(/C(C)=C/C(C)=O)C(c3cccc(F)c3)C1CC2 (centres undefined),i,-11.6*,-16.2,i,i,-1.39,44.0%*,i,33.0%*,/,/
Cc1c(C(=O)c2ccc(Cl)c(Cl)c2)cnc2cc3c(cc12)OCO3,-11.1*,-9.91*,-6.3,i,i,-0.101,73.0%*,i,44.0%*,99.7*,i
CCNc1ccc(S(=O)(=O)NCCN(C)C)cc1[N+](=O)[O-],i,i,-2.6,i,i,0.41,/,/,/,/,/
Cc1cccn2cc(-c3cccc(NC(=O)c4cccs4)c3)nc12,-12.2*,-9.99*,-25.4,i,i,-3.67,40.0%*,i,i,121.0*,i
CC(=O)Nc1ccc(S(=O)(=O)NCCC(=O)NCc2ccncc2)cc1,i,i,-10.6,i,i,/,/,/,/,/,/
Cc1ccc(C(C)C)c(OCCN2CCc3ccccc3C2)c1,-9.7*,i,-0.3,i,i,/,i,i,i,127.3*,i
